Data as given in ChEMBL document CHEMBL1139042, “1,3-Disubstituted-imidazo[1,5-a]pyrazines as insulin-like growth-factor-I receptor (IGF-IR) inhibitors” (Bioorg Med Chem Lett, 2007).

How the values were obtained:
[1] = biological target: T1, Insulin-like growth factor 1 receptor (Homo sapiens, UniProt P08069); experiment: Inhibition of human recombinant GST-IGF1R activity
[2] = biological target: T1, Insulin-like growth factor 1 receptor; experiment: Inhibition of IGF1-stimulated phosphorylation of human recombinant IGF1R expressed in NIH3T3 cells; type: cell-based
[3] = Cmax in CD1 mouse at 50 mg/kg, po; type: ADME, organism-based; set-up: dose 50 mg/kg, route oral; conditions: in vivo
Outline: (§1)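 Female CD-1 mice, 6–10 weeks old, received a single 1 mg/kg IV tail-vein dose or a single 50 mg/kg oral gavage dose. The oral vehicle varied by compound: 30:70 PEG-400:WFI with Labrafil, 50:50 PEG-400:WFI, or 50:50 PEG-400:5% citric acid. Three animals were sacrificed per timepoint and blood was taken into EDTA by cardiac puncture. Plasma (1500g, 10 min) was methanol-precipitated and analysed by HPLC-MS/MS against spiked mouse-plasma calibrants. Parameters came from non-compartmental analysis of median (n=3) concentrations.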

[4] = AUC (0 to infinity) in CD1 mouse at 50 mg/kg, po; type: ADME, organism-based; set-up: time infinity, dose 50 mg/kg, route oral; conditions: plasma; outline: as §1
[5] = Oral bioavailability in CD1 mouse at 50 mg/kg, po; type: ADME, organism-based; conditions: in vivo; outline: as §1
[6] = Half life in CD1 mouse at 1 mg/kg, iv; type: ADME, organism-based; set-up: dose 1 mg/kg, route intravenous; conditions: in vivo; outline: as §1
[7] = biological target: Tyrosine-protein kinase ABL1 (Homo sapiens) (UniProt P00519); experiment: Inhibition of Abl at 10 uM
Outline: (§2)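 Radiometric kinase profiling was run as an outsourced panel on recombinant purified enzymes.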

[8] = species: Homo sapiens; experiment: Inhibition of Cdk2/Cyclin A at 10 uM; outline: as §2
[9] = species: Homo sapiens; experiment: Inhibition of Cdk2/Cyclin E at 10 uM; outline: as §2
[10] = biological target: Serine/threonine-protein kinase Chk2 (Homo sapiens) (UniProt O96017); experiment: Inhibition of Chk2 at 10 uM; outline: as §2
[11] = species: Homo sapiens; experiment: Inhibition of PKA at 10 uM; outline: as §2
[12] = biological target: Tyrosine-protein kinase Fes/Fps (Homo sapiens) (UniProt P07332); experiment: Inhibition of Fes at 10 uM; outline: as §2
[13] = biological target: Casein kinase II subunit alpha (Homo sapiens) (UniProt P68400); experiment: Inhibition of CK2 at 10 uM; outline: as §2
[14] = biological target: RAF proto-oncogene serine/threonine-protein kinase (Homo sapiens) (UniProt P04049); experiment: Inhibition of c-Raf at 10 uM; outline: as §2
[15] = biological target: T2, Inhibitor of nuclear factor kappa-B kinase subunit beta (Homo sapiens) (UniProt O14920); experiment: Inhibition of IKK-beta at 10 uM; outline: as §2
T2 sequence (whole entry): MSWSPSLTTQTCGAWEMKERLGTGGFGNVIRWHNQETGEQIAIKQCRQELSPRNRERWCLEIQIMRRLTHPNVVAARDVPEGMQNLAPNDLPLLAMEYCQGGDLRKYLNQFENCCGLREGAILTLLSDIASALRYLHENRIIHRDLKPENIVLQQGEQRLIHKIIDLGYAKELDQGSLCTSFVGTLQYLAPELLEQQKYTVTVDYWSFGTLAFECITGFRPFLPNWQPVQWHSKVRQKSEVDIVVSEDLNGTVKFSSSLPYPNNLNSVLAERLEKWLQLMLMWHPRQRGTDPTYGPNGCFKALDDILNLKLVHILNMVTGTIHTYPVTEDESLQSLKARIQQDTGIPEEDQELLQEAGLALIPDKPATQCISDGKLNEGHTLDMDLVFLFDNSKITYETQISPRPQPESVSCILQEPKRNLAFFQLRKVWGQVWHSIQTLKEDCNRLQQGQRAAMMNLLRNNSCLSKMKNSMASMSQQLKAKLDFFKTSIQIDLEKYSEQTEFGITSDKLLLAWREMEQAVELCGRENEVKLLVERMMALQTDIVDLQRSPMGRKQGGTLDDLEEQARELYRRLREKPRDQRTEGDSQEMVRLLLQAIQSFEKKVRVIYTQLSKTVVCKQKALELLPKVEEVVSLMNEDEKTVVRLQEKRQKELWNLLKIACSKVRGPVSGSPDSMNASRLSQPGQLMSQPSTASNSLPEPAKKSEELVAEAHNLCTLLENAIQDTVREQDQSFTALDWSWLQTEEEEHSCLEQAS

[16] = biological target: Ribosomal protein S6 kinase beta-1 (Homo sapiens) (UniProt P23443); experiment: Inhibition of p70S6K at 10 uM; outline: as §2
[17] = biological target: Platelet-derived growth factor receptor beta (Homo sapiens) (UniProt P09619); experiment: Inhibition of PDGFRbeta at 10 uM; outline: as §2
[18] = species: Homo sapiens; experiment: Inhibition of PKBalpha at 10 uM; outline: as §2
[19] = biological target: Protein kinase C alpha type (Homo sapiens) (UniProt P17252); experiment: Inhibition of PKCalpha at 10 uM; outline: as §2
[20] = biological target: 3-phosphoinositide-dependent protein kinase 1 (PDPK1) (Homo sapiens) (UniProt O15530); experiment: Inhibition of PDK1 at 10 uM
[21] = biological target: Mitogen-activated protein kinase 1 (ERK2) (Homo sapiens) (UniProt P28482); experiment: Inhibition of MAPK2 at 10 uM
Chain of Mitogen-activated protein kinase 1 (ERK2) (Homo sapiens) (P28482 whole entry, looked up): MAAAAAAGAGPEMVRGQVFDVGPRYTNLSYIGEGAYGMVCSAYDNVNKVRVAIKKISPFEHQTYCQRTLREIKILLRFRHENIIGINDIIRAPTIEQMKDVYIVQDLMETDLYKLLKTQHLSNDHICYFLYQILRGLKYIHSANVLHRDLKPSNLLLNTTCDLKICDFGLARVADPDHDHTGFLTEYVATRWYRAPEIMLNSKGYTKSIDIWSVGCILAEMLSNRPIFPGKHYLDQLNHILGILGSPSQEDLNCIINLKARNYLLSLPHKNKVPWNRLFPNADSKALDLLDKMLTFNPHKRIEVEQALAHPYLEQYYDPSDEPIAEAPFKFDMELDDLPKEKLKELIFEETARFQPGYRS

T1 sequence (P08069 31-736 limits assumed): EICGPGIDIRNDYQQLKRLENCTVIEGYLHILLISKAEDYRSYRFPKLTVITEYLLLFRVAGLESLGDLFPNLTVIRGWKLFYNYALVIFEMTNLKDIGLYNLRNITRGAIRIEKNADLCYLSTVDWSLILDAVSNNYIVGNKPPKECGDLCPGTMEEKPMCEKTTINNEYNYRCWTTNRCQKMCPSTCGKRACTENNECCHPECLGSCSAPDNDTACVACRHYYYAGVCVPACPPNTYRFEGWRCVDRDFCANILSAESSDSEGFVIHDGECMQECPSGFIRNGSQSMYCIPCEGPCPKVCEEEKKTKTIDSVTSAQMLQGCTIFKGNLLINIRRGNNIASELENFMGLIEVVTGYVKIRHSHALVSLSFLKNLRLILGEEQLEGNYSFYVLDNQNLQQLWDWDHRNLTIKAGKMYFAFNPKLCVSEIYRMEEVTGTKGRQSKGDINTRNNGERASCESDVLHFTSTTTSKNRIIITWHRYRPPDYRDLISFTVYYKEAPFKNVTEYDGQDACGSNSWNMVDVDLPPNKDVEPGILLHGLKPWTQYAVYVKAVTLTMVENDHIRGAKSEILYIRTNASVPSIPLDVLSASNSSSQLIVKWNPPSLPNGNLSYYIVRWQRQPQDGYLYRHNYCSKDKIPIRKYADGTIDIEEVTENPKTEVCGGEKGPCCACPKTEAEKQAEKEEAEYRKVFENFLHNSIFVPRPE
T1 sequence (P08069 741-1367 limits assumed): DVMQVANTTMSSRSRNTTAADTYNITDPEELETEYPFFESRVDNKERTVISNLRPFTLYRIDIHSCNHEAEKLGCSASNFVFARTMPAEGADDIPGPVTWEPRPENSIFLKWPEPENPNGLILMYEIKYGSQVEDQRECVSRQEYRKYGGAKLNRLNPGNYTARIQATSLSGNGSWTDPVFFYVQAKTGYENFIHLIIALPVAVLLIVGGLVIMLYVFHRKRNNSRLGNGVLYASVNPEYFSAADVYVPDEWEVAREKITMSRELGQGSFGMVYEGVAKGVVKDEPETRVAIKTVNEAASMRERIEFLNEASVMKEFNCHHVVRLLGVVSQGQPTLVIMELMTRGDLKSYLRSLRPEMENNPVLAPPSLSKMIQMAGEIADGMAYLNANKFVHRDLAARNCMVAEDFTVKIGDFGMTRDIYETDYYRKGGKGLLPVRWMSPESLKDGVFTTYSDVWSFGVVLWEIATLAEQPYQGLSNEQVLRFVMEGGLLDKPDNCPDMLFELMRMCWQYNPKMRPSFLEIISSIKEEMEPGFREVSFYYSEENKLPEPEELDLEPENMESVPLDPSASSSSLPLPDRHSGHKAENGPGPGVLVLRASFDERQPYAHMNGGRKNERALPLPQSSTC
Chain of Casein kinase II subunit alpha (Homo sapiens) (P68400 whole entry, looked up): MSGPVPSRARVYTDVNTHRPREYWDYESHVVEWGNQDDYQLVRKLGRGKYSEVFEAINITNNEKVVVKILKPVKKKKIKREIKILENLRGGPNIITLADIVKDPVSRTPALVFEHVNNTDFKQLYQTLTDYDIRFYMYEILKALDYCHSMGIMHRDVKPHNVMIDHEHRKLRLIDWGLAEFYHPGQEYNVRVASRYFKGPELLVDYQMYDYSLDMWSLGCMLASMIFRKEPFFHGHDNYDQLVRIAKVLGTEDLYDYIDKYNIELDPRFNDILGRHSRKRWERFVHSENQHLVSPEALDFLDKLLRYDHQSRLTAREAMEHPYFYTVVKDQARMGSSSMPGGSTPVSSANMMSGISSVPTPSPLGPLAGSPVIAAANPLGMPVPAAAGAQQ
Chain of Serine/threonine-protein kinase Chk2 (Homo sapiens) (O96017 whole entry): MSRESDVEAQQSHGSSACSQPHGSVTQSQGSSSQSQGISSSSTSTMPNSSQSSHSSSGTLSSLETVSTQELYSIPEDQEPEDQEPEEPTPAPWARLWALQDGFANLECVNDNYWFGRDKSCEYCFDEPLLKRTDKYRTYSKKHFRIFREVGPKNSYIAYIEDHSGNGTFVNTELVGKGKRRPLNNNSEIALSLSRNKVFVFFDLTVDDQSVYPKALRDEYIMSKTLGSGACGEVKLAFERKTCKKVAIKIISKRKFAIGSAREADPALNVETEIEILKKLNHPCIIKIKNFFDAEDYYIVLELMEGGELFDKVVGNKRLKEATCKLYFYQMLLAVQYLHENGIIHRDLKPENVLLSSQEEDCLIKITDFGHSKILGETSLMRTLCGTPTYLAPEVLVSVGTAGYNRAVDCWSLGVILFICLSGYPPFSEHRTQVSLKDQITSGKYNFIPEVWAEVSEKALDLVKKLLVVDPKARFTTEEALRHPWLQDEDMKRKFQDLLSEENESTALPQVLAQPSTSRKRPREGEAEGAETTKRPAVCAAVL
Chain of RAF proto-oncogene serine/threonine-protein kinase (Homo sapiens) (P04049 whole entry): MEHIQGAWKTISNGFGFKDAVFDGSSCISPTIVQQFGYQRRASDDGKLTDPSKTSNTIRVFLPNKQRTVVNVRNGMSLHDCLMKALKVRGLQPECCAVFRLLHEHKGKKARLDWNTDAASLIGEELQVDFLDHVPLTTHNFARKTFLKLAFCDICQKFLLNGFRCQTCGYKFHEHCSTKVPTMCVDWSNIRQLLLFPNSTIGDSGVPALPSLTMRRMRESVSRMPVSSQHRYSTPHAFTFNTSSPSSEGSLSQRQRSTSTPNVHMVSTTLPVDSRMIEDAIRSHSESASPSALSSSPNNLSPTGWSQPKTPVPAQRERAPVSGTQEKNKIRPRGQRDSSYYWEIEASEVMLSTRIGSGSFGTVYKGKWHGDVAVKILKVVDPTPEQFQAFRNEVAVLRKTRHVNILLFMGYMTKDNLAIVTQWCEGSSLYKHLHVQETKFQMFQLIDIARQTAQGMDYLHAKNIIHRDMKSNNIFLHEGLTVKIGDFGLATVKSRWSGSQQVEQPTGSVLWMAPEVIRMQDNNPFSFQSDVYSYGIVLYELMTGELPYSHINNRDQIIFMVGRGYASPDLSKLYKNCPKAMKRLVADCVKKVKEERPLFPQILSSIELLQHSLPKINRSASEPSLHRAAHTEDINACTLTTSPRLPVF
Chain of Ribosomal protein S6 kinase beta-1 (Homo sapiens) (P23443 whole entry, looked up): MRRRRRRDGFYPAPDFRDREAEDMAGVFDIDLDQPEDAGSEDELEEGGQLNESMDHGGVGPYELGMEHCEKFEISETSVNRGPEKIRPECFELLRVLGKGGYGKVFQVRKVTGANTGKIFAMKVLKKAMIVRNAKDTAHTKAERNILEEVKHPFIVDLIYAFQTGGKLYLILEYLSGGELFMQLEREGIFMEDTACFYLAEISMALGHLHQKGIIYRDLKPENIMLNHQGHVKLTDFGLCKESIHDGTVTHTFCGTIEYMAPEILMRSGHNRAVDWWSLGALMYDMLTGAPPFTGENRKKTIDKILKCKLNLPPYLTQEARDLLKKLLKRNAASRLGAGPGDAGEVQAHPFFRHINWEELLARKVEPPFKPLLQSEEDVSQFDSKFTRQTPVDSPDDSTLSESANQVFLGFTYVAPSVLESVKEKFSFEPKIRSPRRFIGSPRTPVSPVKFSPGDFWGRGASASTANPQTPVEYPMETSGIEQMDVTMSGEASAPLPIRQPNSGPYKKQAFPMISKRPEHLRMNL
Chain of Platelet-derived growth factor receptor beta (Homo sapiens) (P09619 whole entry): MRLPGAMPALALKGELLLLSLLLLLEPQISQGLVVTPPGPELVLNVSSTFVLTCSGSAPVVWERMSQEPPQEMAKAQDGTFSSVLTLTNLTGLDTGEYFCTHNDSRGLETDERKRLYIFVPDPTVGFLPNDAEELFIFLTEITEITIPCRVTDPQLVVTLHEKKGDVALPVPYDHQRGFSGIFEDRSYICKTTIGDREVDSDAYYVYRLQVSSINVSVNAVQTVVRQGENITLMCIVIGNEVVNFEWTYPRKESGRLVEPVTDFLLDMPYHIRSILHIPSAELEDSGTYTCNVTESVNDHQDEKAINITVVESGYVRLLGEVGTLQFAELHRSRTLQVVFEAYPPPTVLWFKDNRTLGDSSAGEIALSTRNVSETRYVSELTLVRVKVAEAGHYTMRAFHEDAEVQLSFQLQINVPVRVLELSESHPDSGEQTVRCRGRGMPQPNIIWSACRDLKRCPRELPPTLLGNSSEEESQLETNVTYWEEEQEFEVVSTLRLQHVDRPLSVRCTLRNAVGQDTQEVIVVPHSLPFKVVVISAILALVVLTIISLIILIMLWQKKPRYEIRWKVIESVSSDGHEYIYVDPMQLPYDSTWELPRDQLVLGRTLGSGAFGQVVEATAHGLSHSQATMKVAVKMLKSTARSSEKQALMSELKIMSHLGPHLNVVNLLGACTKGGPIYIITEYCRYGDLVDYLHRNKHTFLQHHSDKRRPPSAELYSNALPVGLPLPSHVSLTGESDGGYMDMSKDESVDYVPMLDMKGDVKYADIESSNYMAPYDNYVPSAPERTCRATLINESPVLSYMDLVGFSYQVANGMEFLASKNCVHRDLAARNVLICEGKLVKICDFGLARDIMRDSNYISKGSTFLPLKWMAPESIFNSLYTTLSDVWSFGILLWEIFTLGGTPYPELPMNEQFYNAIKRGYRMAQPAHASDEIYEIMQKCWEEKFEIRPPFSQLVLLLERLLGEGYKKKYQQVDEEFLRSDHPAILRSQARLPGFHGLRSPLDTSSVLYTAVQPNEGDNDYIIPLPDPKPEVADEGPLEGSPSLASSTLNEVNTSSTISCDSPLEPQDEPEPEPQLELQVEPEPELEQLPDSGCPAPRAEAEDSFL

| IC50 [1] [nM] | IC50 [2] [nM] | Cmax [3] [nM] | AUC(0-inf) [4] [ng·h/mL] | bioavailability [5] [%] | half-life [6] [h] | SMILES | further results |
| --- | --- | --- | --- | --- | --- | --- | --- |
| 60 | 690 | – | – | – | – | NC[C@H]1C[C@@H](c2nc(-c3cccc(OCc4ccccc4)c3)c3c(N)nccn32)C1 | – |
| 606 | 1160 | 860 | 1760 | 47 | 1.3 | Nc1nccn2c(C3CCC3)nc(-c3cccc(OCc4ccccc4)c3)c12 | – |
| 1350 | – | – | – | – | – | COc1ccc(-c2nc(C3CCC3)n3ccnc(N)c23)cc1OCc1ccccc1 | – |
| 228 | 560 | – | – | – | – | NC[C@H]1CC[C@@H](c2nc(-c3cccc(OCc4ccccc4)c3)c3c(N)nccn32)CC1 | – |
| – | – | 2220 | 1320 | 34 | 0.63 | Nc1nccn2c1c(-c1cccc(OCc3ccccc3)c1)nc2[C@H]1CC[C@H](C(N)=O)CC1 | – |
| 81 | 398 | – | – | – | – | Nc1nccn2c1c(-c1cccc(OCc3ccccc3)c1)nc2[C@H]1CC[C@H](CN2CCC2)CC1 | – |
| 119 | 534 | 2850 | 3930 | 47 | 2.29 | NC[C@H]1CC[C@H](c2nc(-c3cccc(OCc4ccccc4)c3)c3c(N)nccn32)CC1 | inhibition [7]: < 50%; inhibition [8]: < 50%; inhibition [9]: < 50%; inhibition [10]: < 50%; inhibition [11]: < 50%; inhibition [12]: < 50%; inhibition [13]: < 50%; inhibition [14]: < 50%; inhibition [15]: < 50%; inhibition [16]: < 50%; inhibition [17]: < 50%; inhibition [18]: < 50%; inhibition [19]: < 50%; inhibition [20]: < 50%; inhibition [21]: < 50% |
| > 10000 | – | – | – | – | – | Nc1nccn2c(C3CCC3)nc(-c3ccc(Oc4ccccc4)cc3)c12 | – |
